Test results published in ChEMBL document CHEMBL4130436, “Meroterpenoids from a Medicinal Fungus Antrodia cinnamomea” (2017).

Experiments:
[1] = test system: PC-3; test: Growth inhibition of human PC3 cells after 48 hrs by SRB assay; format: functional; settings: PC-3, 48 h
Procedure, shortened: (§1)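 Cells (from ATCC) grown in RPMI-1640 with 10% FBS and penicillin/streptomycin/amphotericin B, 37 °C, 5% CO2. Seeded overnight, then exposed to various compound concentrations for 48 h. A time-zero plate fixed with 10% TCA at dosing. After treatment, cells fixed with 10% TCA, stained with 0.4% SRB in 1% acetic acid, lysed in 10 mM Trizma base, A515 read. GI50 = concentration giving 50% reduction of the control protein increase.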

[2] = test system: A549; test: Growth inhibition of human A549 cells after 48 hrs by SRB assay; format: functional; settings: A549, 48 h; procedure, shortened: as §1

| SMILES | GI50 [1] [µM] | GI50 [2] [µM] |
| --- | --- | --- |
| COC1=C(OC)[C@H](O)[C@H](C/C=C(\C)CC/C=C(\C)C/C=C/C(C)(C)O)[C@@H](C)C1=O | > 30 | 23.8 |
| COc1cc2c(c(C)c1O)C=C[C@](C)(CC/C=C(\C)CCC=C(C)C)O2 | > 30 | > 30 |
| COC1=C[C@H](O)[C@H](C/C=C(\C)CC/C=C(\C)C[C@@H]2C[C@@H](C)C(=O)O2)[C@@H](C)C1=O | > 30 | > 30 |
| COC1=C[C@H](O)[C@H](C/C=C(\C)CC/C=C(\C)C[C@H](O)/C=C(\C)CO)[C@@H](C)C1=O | > 30 | > 30 |
| COC1=C(OC)[C@H](OC(C)=O)[C@H](C/C=C(\C)CC/C=C(\C)C[C@H](O)/C=C(\C)C(=O)O)[C@@H](C)C1=O | > 30 | > 30 |
| COC1=C(OC)[C@H](OC(C)=O)[C@H](C/C=C(\C)CC/C=C(\C)C[C@H](O)/C=C(\C)CO)[C@@H](C)C1=O | > 30 | 29 |
| COC1=C(OC)[C@H](OC(C)=O)[C@H](C/C=C(\C)CC/C=C(\C)C[C@@H]2C[C@@H](C)C(=O)O2)[C@@H](C)C1=O | > 30 | 11.3 |
| COC1=C[C@H](O)[C@H](C/C=C(\C)CC/C=C(\C)CCC=C(C)C)[C@@H](C)C1=O | > 30 | 16.4 |
| COC1=C(OC)[C@H](O)[C@H](C/C=C(\C)CC/C=C(\C)CCCC(C)CO)[C@@H](C)C1=O (stereo not given in full) | > 30 | 7.1 |
| COC1=C(OC)C(=O)C(C/C=C(\C)CC/C=C(\C)CCC=C(C)C)=C(C)C1=O | > 30 | > 30 |
| COC1=C(O)[C@H](O)[C@H](C/C=C(\C)CC/C=C(\C)C[C@H](O)/C=C(\C)CO)[C@@H](C)C1=O | > 30 | > 30 |
| COC1=C(OC)[C@H](O)[C@H](C/C=C(\C)CC/C=C(\C)C[C@H](O)C=C(C)C)[C@@H](C)C1=O | > 30 | 9.6 |
| COC1=C(OC)[C@H](O)[C@H](C/C=C(\C)CC/C=C(\C)C[C@@H]2C[C@@H](C)C(=O)O2)[C@@H](C)C1=O | > 30 | 14.1 |
| COC1=C(OC)C(=O)C(C/C=C(\C)CC/C=C(\C)C[C@H](O)C=C(C)C)=C(C)C1=O | > 30 | > 30 |
| COC1=CC(=O)C(C/C=C(\C)CC/C=C(\C)CCC=C(C)C)=C(C)C1=O | > 30 | > 30 |
| COC1=C(OC)[C@H](O)[C@H](C/C=C(\C)CC/C=C(\C)CC/C=C(\C)CO)[C@@H](C)C1=O | > 30 | 8.2 |
| COC1=C(OC)[C@H](O)[C@H](C/C=C(\C)CC/C=C(\C)C[C@H](O)/C=C(\C)CO)[C@@H](C)C1=O | > 30 | 12 |
| COC1=C(OC)[C@H](OC(C)=O)[C@H](C/C=C(\C)CC/C=C(\C)C[C@H](O)C=C(C)C)[C@@H](C)C1=O | > 30 | 20.7 |
| COC1=C(OC)[C@H](O)[C@H](C/C=C(\C)CC/C=C(\C)CCC=C(C)C)[C@@H](C)C1=O [ANTROQUINONOL] | 13.5 | 5.7 |
| O=c1[nH]cc(F)c(=O)[nH]1 [FLUOROURACIL] | 11.7 | 4.2 |
